Measured values as given in ChEMBL document CHEMBL4387757, “Synthesis and molecular modeling of novel non-sulfonylureas as hypoglycemic agents and selective ALR2 inhibitors” (Bioorg Med Chem, 2019).
pIC50: −log10 of the molar value.

Key:
Mus musculus [1] = experiment: Antihyperglycemic activity in alloxan-induced diabetic BALB/c mouse model assessed as blood glucose level at 10 mg/kg measured immediately by glucometry analysis; format: functional
Summary of the method: (§1)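 Diabetic BALB/c mice; blood sampled before dosing (0 h) and again at 2, 4, 6 and 8 h to measure blood glucose (mg/dl). Values are means ± SEM from three trials.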

Mus musculus [2] = experiment: Antihyperglycemic activity in alloxan-induced diabetic BALB/c mouse model assessed as blood glucose level at 10 mg/kg measured after 2 hrs by glucometry analysis; format: functional; summary of the method: as §1
Mus musculus [3] = experiment: Antihyperglycemic activity in alloxan-induced diabetic BALB/c mouse model assessed as blood glucose level at 10 mg/kg measured after 4 hrs by glucometry analysis; format: functional; summary of the method: as §1
Mus musculus [4] = experiment: Antihyperglycemic activity in alloxan-induced diabetic BALB/c mouse model assessed as blood glucose level at 10 mg/kg measured after 6 hrs by glucometry analysis; format: functional; summary of the method: as §1
Mus musculus [5] = experiment: Antihyperglycemic activity in alloxan-induced diabetic BALB/c mouse model assessed as blood glucose level at 10 mg/kg measured after 8 hrs by glucometry analysis; format: functional; summary of the method: as §1
Mus musculus [6] = experiment: Antihyperglycemic activity in alloxan-induced diabetic BALB/c mouse model assessed as reduction in blood glucose level at 10 mg/kg measured after 8 hrs by glucometry analysis relative to control; format: functional
Summary of the method: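 Diabetic BALB/c mice; blood glucose measured at 0 h and at 2, 4, 6 and 8 h. Percent inhibition of blood glucose was calculated at 8 h. Three trials.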

[7] = target: T1, Aldo-keto reductase family 1 member B1 (Homo sapiens, UniProt P15121); experiment: Selectivity index, ratio of IC50 for ALR1 (unknown origin) to IC50 for ALR2 (unknown origin)
[8] = target: Aldo-keto reductase family 1 member A1 (Homo sapiens, UniProt P14550); experiment: Inhibition of ALR1 (unknown origin) using sodium d-glucoronate as substrate preincubated for 10 mins followed by substrate addition by UV-spectrophotometry analysis
Summary of the method: (§2)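 Enzyme activity followed by UV spectrophotometry as the decrease in NADPH absorbance at 340 nm. Valproic acid served as positive control for ALR1, sorbinil for ALR2.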

[9] = target: T1, Aldo-keto reductase family 1 member B1; experiment: Inhibition of ALR2 (unknown origin) using sodium dl-glyceraldehyde as substrate preincubated for 10 mins followed by substrate addition by UV-spectrophotometry analysis; summary of the method: as §2

Sequence of Aldo-keto reductase family 1 member A1 (P14550 2-325 limits assumed): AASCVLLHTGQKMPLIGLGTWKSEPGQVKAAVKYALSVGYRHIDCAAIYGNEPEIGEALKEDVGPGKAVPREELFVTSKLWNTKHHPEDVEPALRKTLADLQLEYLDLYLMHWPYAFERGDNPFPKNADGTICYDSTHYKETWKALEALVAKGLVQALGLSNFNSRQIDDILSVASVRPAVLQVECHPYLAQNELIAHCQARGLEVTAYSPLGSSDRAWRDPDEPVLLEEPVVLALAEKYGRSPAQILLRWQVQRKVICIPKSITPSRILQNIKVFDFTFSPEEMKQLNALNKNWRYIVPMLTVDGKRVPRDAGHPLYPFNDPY

Row | SMILES | Ratio IC50 [7] | pIC50 [8] | pIC50 [9] | Activity (Mus musculus [1]) [mg/dL] | Activity (Mus musculus [2]) [mg/dL] | Activity (Mus musculus [3]) [mg/dL] | Activity (Mus musculus [4]) [mg/dL] | Activity (Mus musculus [5]) [mg/dL] | inhibition in vivo at 10 mg/kg (Mus musculus [6]) [%]
1 | Cc1ccc(NC(=O)CN2C(=O)NC3(C2=O)c2ccccc2-c2ccccc23)cc1 | 1.76 | 4.96 | 5.21 | 358 | 314 | 283 | 211 | 167 | 53.4
2 | COc1ccc(NC(=O)CN2C(=O)NC3(C2=O)c2ccccc2-c2ccccc23)cc1 | 8.45 | 4.62 | 5.54 | 320 | 258 | 237 | 279 | 370 | 
3 | CCOc1cc(CC(=O)N[C@@H](CC(C)C)c2ccccc2N2CCCCC2)ccc1C(=O)O [REPAGLINIDE] |  |  |  | 392 | 313 | 259 | 160 | 94 | 66.1
4 | O=C(CN1C(=O)NC2(CCCCC2)C1=O)Nc1ccc(Cl)cc1 | 18.3 | 4.68 | 5.95 | 406 | 347 | 242 | 170 | 85 | 79.2
5 | COc1ccc(NC(=O)CN2C(=O)NC3(CCCCC3)C2=O)cc1 | 9.36 | 4.59 | 5.56 | 370 | 322 | 299 | 231 | 163 | 56.1

Continued by rising pIC50 [8], values first:

Row | Ratio IC50 [7] | pIC50 [8] | pIC50 [9] | SMILES | Activity (Mus musculus [1]) [mg/dL] | Activity (Mus musculus [2]) [mg/dL] | Activity (Mus musculus [3]) [mg/dL] | Activity (Mus musculus [4]) [mg/dL] | Activity (Mus musculus [5]) [mg/dL] | inhibition in vivo at 10 mg/kg (Mus musculus [6]) [%]
6 | 96 | 4.45 | 6.43 | O=C(CN1C(=O)NC2(C1=O)c1ccccc1-c1ccccc12)Nc1ccc(Cl)cc1Cl | 398 | 290 | 223 | 168 | 63 | 84.3
7 | 16.9 | 4.48 | 5.71 | O=C(CN1C(=O)NC2(CCCCC2)C1=O)Nc1ccc(Cl)cc1Cl | 384 | 319 | 269 | 217 | 121 | 68.5
8 | 43.4 | 4.51 | 6.14 | O=C(CN1C(=O)NC2(CCCCC2)C1=O)Nc1ccc(Br)cc1 | 459 | 386 | 276 | 182 | 69 | 85.1
9 | 32.6 | 4.52 | 6.03 | O=C(CN1C(=O)NC2(C1=O)c1ccccc1-c1ccccc12)Nc1ccc(Br)cc1 | 452 | 331 | 218 | 173 | 85 | 81.1
10 | 21.6 | 4.65 | 5.99 | O=C(CN1C(=O)NC2(C1=O)c1ccccc1-c1ccccc12)Nc1ccc(Cl)cc1 | 460 | 350 | 234 | 189 | 90 | 80.4
11 | 0.63 | 5.19 | 4.99 | Cc1ccc(NC(=O)CN2C(=O)NC3(CCCCC3)C2=O)cc1 | 387 | 305 | 268 | 197 | 115 | 70.3
